From PubChem
Only some compounds are listed: those with a hit (about 9.6% of all), similar ones and a draw of the others.
MT stabilize HCS = microtubule stabilizers in HeLa cells, primary screen, imaging, high-content imaging; HeLa tubulin immunostaining HCS, 24 h; share of cells brighter than vehicle mean+2SD; % tubulin-high responders, % at 10 µM; 0.83% of 200,000 active; AID 2205, 2009;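 active means plate Z-score above 3 for both tubulin-high and condensed-nucleus cell shares, with cell loss under 80%, at 10 µM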;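 further: anti alpha tubulin signal scored within the nucleus-defined area of each cell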
BaF3 parental = parental Ba/F3 cell viability inhibition, counter-screen for JAK2V617F inhibitor project, murine pro-B, CellTiter-Glo luminescence. CellTiter-Glo ATP luminescence. inhibition, % at 5.6 µM. 1.1% of 220,000 active. AID 1486, 2009;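 active means inhibition above a per-campaign cutoff, the mean inhibition of all tested compounds plus 3 SD, cut at about 27% in these data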;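 further: 0% = DMSO wells and 100% = JAK Inhibitor I control wells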
APP transl inh = inhibitors of APP translation via 5'UTR reporter, primary screen, APP 5'UTR luciferase, SH-SY5Y cells | inhibition, % at 2 µM | AID 1285, 2008 | 0.82% of 190,000 active | SH-SY5Y APP 5'UTR-luciferase reporter, luminescence;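 active means inhibition above a set limit, derived from the sample mean plus 3 SD, cut at about 45% in these data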
bCat nuc transl = modulators of beta-catenin nuclear translocation, primary screen, imaging, HeLa cells, immunofluorescence, high-content; nuclear translocation activity, % at 5 µM; 0.3% of 190,000 active;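 active means nuclear translocation activity above 50% at 5 µM, with a well cell count of 50 or more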;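 further: per-cell ratio of nuclear to cytoplasmic median beta-catenin stain intensity; plate controls were DMSO negative control for no effect and GSK-3 inhibitor IX positive control for full effect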
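test system = HeLa cells, endogenous beta-catenin | dosing = single 5 µM dose plus 0.02–20 µM confirmation series | times = compound treatment 24 h, 37°C, 5% CO2 | technique = beta-catenin immunofluorescence imaging with DAPI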
Ba/F3 V617F tox = reduced viability of JAK2V617F-dependent Ba/F3 cells, primary screen, JAK2V617F inhibitor project, cell-based, Ba/F3 EpoR-JAK2V617F, luminescence. ATP luminescence. inhibition, % at 5.6 µM. 1.1% of 220,000 active. AID 1446, 2008;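 active means inhibition above the campaign mean plus 3 SD over all tested compounds, cut at about 24% in these data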;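 further: cytokine-independent growth of Ba/F3 cells driven by EpoR plus mutant JAK2; 0% = DMSO-treated cells and 100% = JAK inhibitor I control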
L major viab = Leishmania major promastigote growth inhibition, primary screen; inhibition, % at 10 µM; 9% of 200,000 active; AID 1063, 2008; Leishmania major promastigotes, resazurin fluorescence viability; in the data active means inhibition above about 50%;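 further: promastigotes grown with compound for 44 hours at 28 °C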
Starred values were filed as active, the others as inactive; ? = inconclusive; . = not tested or not shown.

SMILES	MT stabilize HCS	BaF3 parental	APP transl inh	bCat nuc transl	Ba/F3 V617F tox	L major viab
COc1ccc(C2c3[nH]c4ccccc4c3CCN2C(=O)c2cn3ccccc3n2)c(F)c1 (centres undefined)	4.0	-2.8	-33.9	-1.7	-3.9	53.0*
O=C(N/N=C/c1ccc(O)cc1O)c1ccc(CN2C(=O)c3cccc4cccc2c34)cc1	7.6	4.9	60.5*	1.2	18.7	100.1*
CCOC(=O)C1CCN(Cc2cc(C(C)C)c(O)c(C(C)C)c2)CC1	2.5	1.3	17.6	-0.1	1.5	58.5*
COc1cc(N=Nc2c(C)n(C)n(-c3ccccc3)c2=O)ccc1N	3.4	7.0	6.5	-1.2	5.2	10.0
O=C1c2nc3cc(-c4ccco4)[nH]n3c(=O)c2CN1C1CCCCC1	.	-1.7	.	-4.5	-0.7	.
CCN1CCN(c2nc3ccccc3nc2C(C#N)C(=O)OC2CCCCC2)CC1 (centres undefined)	5.1	4.8	0.9	-0.3	1.5	84.9*
O=S(=O)(Cc1ccccc1)Cc1cnc(Cl)s1	1.1	8.8	-13.7	-4.1	2.4	-6.7
CC(C)CCN1CCN(Cc2nc(-c3ccc(F)cc3)cs2)CC1CCO (centres undefined)	2.8	1.2	-14.7	3.4	-0.3	82.2*
O=C(NC1=NCCS1)c1cccc(NC(=O)c2ccco2)c1	2.8	2.7	-0.7	-1.2	-1.1	98.6*
CCOc1ccccc1C1CC(=O)Nc2c1c(=O)n(C)c(=O)n2C (centres undefined)	4.5	5.8	4.8	.	-4.8	3.0
COc1ccc([N+](=O)[O-])cc1NC(=O)c1ccc(N(Cc2ccccc2Cl)S(C)(=O)=O)cc1	4.4	8.2	11.8	0.4	2.2	15.3
O=C(Nc1cccc2ccccc12)N1CC=C(c2ccccc2)CC1	5.4	2.9	.	.	-1.1	-6.2
O=C(c1cccs1)N(Cc1cccc(Cl)c1)C1CCS(=O)(=O)C1 (centres undefined)	1.6	2.5	12.6	-6.8	-1.4	-2.2
Cc1nnc(SC(C)C)n(N)c1=O	1.7	7.9	5.5	-2.6	1.4	-8.1
CS(=O)(=O)N1CCC(C(=O)N2CCN(C(c3ccccc3)c3ccccc3)CC2)CC1	2.9	-1.1	9.2	0.0	-0.3	67.0*
CCOC(=O)CSc1nnc(-c2nnc(SCC(=O)OCC)n2CC)n1CC	1.9	2.8	-8.0	0.1	1.4	-6.4
O=c1c2c3c(sc2n(CCN2CCCC2)c(=O)n1Cc1ccco1)CCCCC3	5.6	6.0	-3.3	0.3	1.1	87.2*
C/C(=N\NC(=O)C1CC1)c1ccccc1O	2.2	5.8	-3.9	-2.4	0.6	-2.4
Cc1ccc(NC(=O)CSc2nccn2C)cc1S(=O)(=O)N1CCOCC1	2.6	1.5	6.4	-0.8	-2.8	56.7*
O=C(NCCC1=CCCCC1)C(=O)NCC(c1ccco1)N1CCN(c2ccccc2)CC1 (centres undefined)	1.9	3.5	2.8	0.0	-2.8	88.5*
Cc1occc1C(=O)N/N=C/C1=C(N2CCOCC2)C(=C\c2ccc(Cl)cc2Cl)/CC1	6.4	5.4	-86.1	.	-5.2	92.9*
CC(C)Cn1nc(NC(=O)c2cccs2)c2cc3ccccc3nc21	.	4.3	.	1.8	-1.3	.
Cc1ccccc1NC(=S)NCC1CCN(C(C)c2ccccc2)C1 (centres undefined)	2.9	6.9	-2.0	-0.9	2.6	76.3*
Cc1onc(-c2ccccc2Cl)c1C(=O)Nc1ccc(CN2CCCC2)cc1	3.4	4.5	-9.1	-11.3	-1.3	99.2*
COc1ccccc1NC(=S)N1CCC(NC(=O)NC23CC4CC(CC(C4)C2)C3)CC1	2.6	-1.1	5.6	1.6	-1.1	97.3*
SMILES	MT stabilize HCS	BaF3 parental	APP transl inh	bCat nuc transl	Ba/F3 V617F tox	L major viab
CN(C)c1cc(N/N=C\c2ccccc2)nc(N(C)C)n1	1.4	4.0	-17.8	-1.0	3.1	46.8
N#CC1=C(N)NC(SCc2ccc(Br)cc2)=C(C#N)C12CCCCC2	2.6	3.1	-9.5	?	-3.2	98.1*
CCCCn1c(CN2CCN(c3cccc(Cl)c3)CC2)nc2c1c(=O)[nH]c(=O)n2C	34.8*	37.8*	84.7*	1.3	47.9*	-0.6
COCCN(C(=S)Nc1ccc(C)cc1C)C(C)c1ccco1 (centres undefined)	1.9	-1.9	-9.8	.	-3.1	40.5
COc1ccc(/C=C2/CCc3ccccc3C2=O)cc1CN1CCOCC1	2.2	3.4	-32.7	.	-1.9	82.4*
COc1ccc(S(=O)(=O)N2CCOCC2)cc1NC(=O)CO/N=C/c1ccccc1OC(F)F	2.3	3.7	-4.7	-2.6	3.0	6.7
c1ccc(-c2ccc(-c3cnc4n3CCCCC4)cc2)cc1	4.6	10.4	-29.9	1.3	0.9	98.9*
Cc1ccc(S(=O)(=O)NCc2ccc(C(=O)NCCCN3CCC(Cc4ccccc4)CC3)cc2)cc1	3.7	8.4	5.8	2.0	3.0	96.0*
Cc1[nH]c2ccccc2c1-c1nc2ccccc2[nH]1	3.9	29.7*	7.4	-1.2	11.0	0.8
Cc1cc(C)c(C)c(S(=O)(=O)N2CCN(CC(=O)Nc3sccc3C#N)CC2)c1C	2.2	5.0	-12.4	-3.5	2.7	56.7*
NNc1nc(-c2ccccc2)cs1	2.4	8.2	-29.0	-0.8	-1.3	90.3*
CCSc1ncccc1C(=O)N[C@@H](CCSC)C(=O)OC	.	0.2	.	-1.0	-0.7	.
CCCCCCCCOC(=O)/C=C/c1c(C)[nH]c(=O)[nH]c1=O	0.8	3.5	-3.7	0.4	-3.7	93.0*
COC(=O)CSc1cc(C)nc2ccc(OC)cc12	2.5	-2.1	12.5	-3.0	-5.9	9.1
O=C(COC(=O)c1ccc([N+](=O)[O-])o1)c1ccccc1	4.7	-1.1	13.3	-1.6	-2.0	-2.9
O=C(/C=C/c1c[nH]c2ccccc12)c1cccc2ccccc12	14.6	1.4	-36.7	0.0	-3.0	7.9
O=C(Cn1cncn1)c1ccc(F)cc1F	2.4	8.0	10.4	0.9	0.6	-8.0
Cc1ccc(S(=O)(=O)N(CC(O)CN2CCCC2)c2ccccc2)cc1 (centres undefined)	5.2	2.9	7.5	1.0	-2.3	-3.0
Cn1cc(Cl)c(C(=O)N/N=C/c2ccc(OS(=O)(=O)c3ccccc3)cc2)n1	3.6	2.6	-13.3	-2.1	-1.3	2.5
N#CCc1c(C#N)c(N)nc(Nc2ccccc2)c1C#N	.	4.3	.	1.6	0.6	.
COc1cccc(Nc2nc(-c3sc(NC(=O)CC(C)C)nc3C)cs2)c1	2.5	3.7	-14.7	6.1	4.4	81.3*
